The text below walks through data of ChEMBL document CHEMBL1641407, “Imidazo[4,5-d]thiazolo[5,4-b]pyridine based inhibitors of IKK2: synthesis, SAR, PK/PD and activity in a preclinical model of rheumatoid arthritis” (Bioorg Med Chem Lett, 2011).

Data set [1] deals with Mus musculus. The data set can be described thus: Antiinflammatory activity in po dosed BALB/c mouse assessed as inhibition of LPS-induced TNFalpha release administered for 5 hrs before LPS challenge measured after 6.5 hrs post dose by ELISA. Format: functional, organism-based. In outline: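 BALB/c female mice, 6–8 weeks old, n = 7–8 per treatment. Compounds given by oral gavage at 30 and 100 mg/kg in PEG400/HCl/Tween80/water; controls received vehicle alone. Five hours later, E. coli O111:B4 LPS 50 µg/kg ip. Serum collected 90 min after LPS, TNF-α measured by ELISA. Drug exposure sampled 6.5 h post-dose. Mean ± standard error.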
A general note: In an ELISA, binding on a coated surface is turned into a signal by an enzyme label.

The subject of a further data set is Canis familiaris. The data set can be described thus: Total AUC in dog at 2 mg/kg, iv. Format: ADME, organism-based, Canis lupus familiaris. The arrangement: time AUCmax, dose 2 mg/kg, route intravenous. The conditions noted are these: in vivo. In outline: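 Dogs received the compound intravenously only, in PEG400:water 80:20. Total plasma exposure (AUC_tot) is reported in nM h.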

For data set [2], the system named is Mus musculus. The data set can be described thus: Total AUC in mouse at 2 mg/kg, iv and 10 mg/kg, po. It counts as ADME, organism-based. The conditions noted are these: in vivo.
Data set [3] is described as follows: Clearance in dog at 2 mg/kg, iv. It counts as ADME, organism-based, Canis lupus familiaris. The arrangement: dose 2 mg/kg, route intravenous. To be noted: in vivo. The method in brief: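 Dog pharmacokinetics, iv dosing only, in vehicle PEG400:water 80:20.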
In the next data set the test system is Blood. The experiment in a line: Antiinflammatory activity in human whole blood assessed as inhibition of LPS-induced TNFalpha release treated for 5 mins before LPS challenge measured after 6 hrs by ELISA. It counts as functional, tissue-based.
Data set [4] in a line: Clearance in mouse at 2 mg/kg, iv and 10 mg/kg, po. Format: ADME, organism-based. To be noted: in vivo.
A short description of data set [5]: Clearance in rat at 2 mg/kg, iv and 10 mg/kg, po. The conditions noted are these: in vivo. It counts as ADME, organism-based.
A short description of data set [6]: Mean residence time in rat at 2 mg/kg, iv and 10 mg/kg, po. It counts as ADME, organism-based. To be noted: in vivo.
Data set [7] is described as follows: Mean residence time in mouse at 2 mg/kg, iv and 10 mg/kg, po. It counts as ADME, organism-based. To be noted: in vivo.
Data set [8] in a line: Half life in rat at 2 mg/kg, iv and 10 mg/kg, po. Format: ADME, organism-based. The conditions noted are these: in vivo.
Data set [9] can be described thus: Tmax in mouse at 2 mg/kg, iv and 10 mg/kg, po. Format: ADME, organism-based. The conditions noted are these: in vivo.
A short description of data set [10]: Tmax in rat at 2 mg/kg, iv and 10 mg/kg, po. It counts as ADME, organism-based. The conditions noted are these: in vivo.
A short description of data set [11]: Oral bioavailability in rat at 10 mg/kg. It counts as ADME, organism-based. The conditions noted are these: in vivo.
Data set [12] deals with Mus musculus. The experiment in a line: Antiarthritic activity in mouse assessed as decrease in collagen-induced arthritis at 60 mg/kg, po BID administered at time of second collagen challenge on day 25 measured on day 42. It counts as functional. In outline: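 Collagen-induced arthritis in mice, n = 14–15 per group. Collagen priming injection on day 1, second collagen injection on day 25. Dosing 60 mg/kg by oral gavage twice daily, or vehicle, starting at the second injection. Read-out is the average gross clinical score per treatment group.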

Data set [13] deals with T1, Cyclin-G-associated kinase (Homo sapiens) (UniProt O14976).
T1 sequence (whole entry): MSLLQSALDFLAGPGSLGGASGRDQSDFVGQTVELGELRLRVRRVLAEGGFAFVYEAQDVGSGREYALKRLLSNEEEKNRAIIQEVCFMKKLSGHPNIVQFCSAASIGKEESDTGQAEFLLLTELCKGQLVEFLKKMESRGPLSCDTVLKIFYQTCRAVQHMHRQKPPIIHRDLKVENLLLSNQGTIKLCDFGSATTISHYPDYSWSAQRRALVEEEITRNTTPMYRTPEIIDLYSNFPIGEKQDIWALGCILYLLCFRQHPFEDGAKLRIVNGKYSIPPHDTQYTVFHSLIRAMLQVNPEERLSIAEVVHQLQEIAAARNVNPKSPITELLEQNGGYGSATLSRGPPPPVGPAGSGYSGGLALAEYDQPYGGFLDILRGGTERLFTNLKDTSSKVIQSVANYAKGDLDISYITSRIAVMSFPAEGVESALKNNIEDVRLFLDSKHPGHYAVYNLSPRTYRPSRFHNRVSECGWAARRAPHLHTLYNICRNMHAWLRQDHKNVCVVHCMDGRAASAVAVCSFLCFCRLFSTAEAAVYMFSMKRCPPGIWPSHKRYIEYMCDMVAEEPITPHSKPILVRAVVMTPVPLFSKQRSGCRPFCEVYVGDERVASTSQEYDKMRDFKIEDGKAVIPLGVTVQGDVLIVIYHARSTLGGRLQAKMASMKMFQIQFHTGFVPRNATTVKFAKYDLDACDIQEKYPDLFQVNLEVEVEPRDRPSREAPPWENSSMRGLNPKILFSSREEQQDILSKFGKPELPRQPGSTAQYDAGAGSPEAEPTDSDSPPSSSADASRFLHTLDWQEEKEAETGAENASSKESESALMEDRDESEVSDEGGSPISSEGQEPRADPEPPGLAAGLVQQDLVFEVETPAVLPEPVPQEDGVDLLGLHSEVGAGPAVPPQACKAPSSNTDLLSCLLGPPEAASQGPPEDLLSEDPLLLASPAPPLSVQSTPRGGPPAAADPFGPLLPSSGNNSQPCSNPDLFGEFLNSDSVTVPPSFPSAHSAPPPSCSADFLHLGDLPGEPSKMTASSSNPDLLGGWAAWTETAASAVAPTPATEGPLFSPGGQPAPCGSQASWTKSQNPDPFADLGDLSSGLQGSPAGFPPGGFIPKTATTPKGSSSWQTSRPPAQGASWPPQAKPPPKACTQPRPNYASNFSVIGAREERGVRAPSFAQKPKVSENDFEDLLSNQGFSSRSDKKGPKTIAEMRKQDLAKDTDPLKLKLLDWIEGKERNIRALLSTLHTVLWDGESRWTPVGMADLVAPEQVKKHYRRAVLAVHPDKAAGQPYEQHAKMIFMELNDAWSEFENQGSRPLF
The data set can be described thus: Residual activity at GAK at 10 uM relative to control.

In data set [14] the target is Serine/threonine-protein kinase 16 (Homo sapiens) (UniProt O75716). The data set can be described thus: Residual activity at STK16 at 10 uM relative to control.
The target of data set [15] is Death-associated protein kinase 2 (Homo sapiens) (UniProt Q9UIK4). The data set can be described thus: Residual activity at DAPK2 at 10 uM relative to control.
Death-associated protein kinase 2 (Homo sapiens), sequence (Q9UIK4 whole entry, looked up): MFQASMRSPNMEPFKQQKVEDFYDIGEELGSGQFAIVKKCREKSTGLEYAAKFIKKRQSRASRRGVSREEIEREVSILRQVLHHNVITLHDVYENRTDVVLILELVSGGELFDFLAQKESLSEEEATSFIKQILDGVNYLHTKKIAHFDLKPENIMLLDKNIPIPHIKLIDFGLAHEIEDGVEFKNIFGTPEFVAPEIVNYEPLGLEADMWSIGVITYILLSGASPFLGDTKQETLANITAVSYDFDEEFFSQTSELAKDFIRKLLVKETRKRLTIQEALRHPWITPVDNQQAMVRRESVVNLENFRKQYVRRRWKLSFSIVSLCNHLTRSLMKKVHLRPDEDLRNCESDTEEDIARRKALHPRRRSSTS

Serine/threonine-protein kinase 16 (Homo sapiens), sequence (O75716 whole entry): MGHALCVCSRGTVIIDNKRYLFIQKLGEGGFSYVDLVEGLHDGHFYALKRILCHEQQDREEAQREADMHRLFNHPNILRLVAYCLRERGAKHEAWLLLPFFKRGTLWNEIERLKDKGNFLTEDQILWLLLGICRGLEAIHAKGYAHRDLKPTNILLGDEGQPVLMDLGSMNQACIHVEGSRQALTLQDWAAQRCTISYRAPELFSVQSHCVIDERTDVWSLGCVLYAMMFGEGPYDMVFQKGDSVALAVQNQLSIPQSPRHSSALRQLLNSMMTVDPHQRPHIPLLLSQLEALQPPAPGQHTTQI

For the compound `CCNc1nc2sc(-c3cccc([C@H](C)NC(C)=O)c3)nc2c2c1ncn2C`, the inhibition entry in the data set on Mus musculus [1] is “Dose-dependent effect”. For the same compound, the AUC in the data set with Canis familiaris amounted to 1980 nM; in the data set on Mus musculus [2] it was 3000 nM. Also, the clearance came to 43 mL/min/kg in [3], 62 mL/min/kg in data set [4] and 63 mL/min/kg in data set [5]. For the same compound, the concentration for half-maximal inhibition (IC50) – broadly, the point on the concentration scale where inhibition reaches its midpoint – in the data set on Blood was found to be 2000 nM. In addition, the mean residence time (MRT) (usually the average time that molecules of a dose stay in the body) in data set [6] came out at 2.1 h; in data set [7], 2.9 h. Besides, the half-life (as a rule, the time needed for the level to fall by half in the phase considered) in [8] was 0.6 h. Also, the time of peak concentration (Tmax) (usually the time from dosing to the highest level) was 0.5 h in [9] and 2 h in data set [10]. For the same compound, in [11], the bioavailability – broadly, dose-corrected exposure relative to a reference, in per cent – was determined as 88%. Moreover, the inhibition in vivo – broadly, the drop in the measured response relative to a control, in per cent – at 60 mg/kg with Mus musculus [12] was found to be 80%. The residual activity in data set [13], in [14] and in data set [15] was less than 10% each time.
